Screening results: PubChem BioAssay, several laboratories
Ecoli tolC: growth inhibitors of E. coli tolC mutant, primary screen, strain BW25113 ΔtolC::kan, 384-well; actives 2.2% (n = 65,000); growth inhibition, % at 10 µM (by protocol); AID 573, 2007; OD615;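 active = growth inhibition at or above a cutoff equal to the mean over every tested compound plus 3 SD, cut at about 60% in these data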;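 also: growth measured after 20 h incubation at 37 °C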
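Test system – E. coli BW25113 ΔtolC::kan, tolC deletion mutant strain · Detection – OD at 615 nm · Buffer or medium – LB with kanamycin 50 µg/mL · Times – 20 h compound exposure of bacteria at 37 °C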
Ecoli WT expand: growth inhibitors of wild-type E. coli, primary screen, strain BW25113, expanded library, OD600 | AID 710, 2007 | OD600 absorbance | growth inhibition, % at 100 µM | actives 0.15% (n = 98,000);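 active = growth inhibition above about 50% at one test dose, limit read from the data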;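 also: growth measured after 20 h incubation at 37 °C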
PLAP activator: PLAP enzyme activators, biochemical, luminescence, HTS; purified PLAP enzyme, luminescent substrate read-out; hits give high values; activation fold at 20 µM; actives 1.2% (n = 96,000); in the data active = activation fold above about 2
Target sequence (P05187 whole entry, looked up): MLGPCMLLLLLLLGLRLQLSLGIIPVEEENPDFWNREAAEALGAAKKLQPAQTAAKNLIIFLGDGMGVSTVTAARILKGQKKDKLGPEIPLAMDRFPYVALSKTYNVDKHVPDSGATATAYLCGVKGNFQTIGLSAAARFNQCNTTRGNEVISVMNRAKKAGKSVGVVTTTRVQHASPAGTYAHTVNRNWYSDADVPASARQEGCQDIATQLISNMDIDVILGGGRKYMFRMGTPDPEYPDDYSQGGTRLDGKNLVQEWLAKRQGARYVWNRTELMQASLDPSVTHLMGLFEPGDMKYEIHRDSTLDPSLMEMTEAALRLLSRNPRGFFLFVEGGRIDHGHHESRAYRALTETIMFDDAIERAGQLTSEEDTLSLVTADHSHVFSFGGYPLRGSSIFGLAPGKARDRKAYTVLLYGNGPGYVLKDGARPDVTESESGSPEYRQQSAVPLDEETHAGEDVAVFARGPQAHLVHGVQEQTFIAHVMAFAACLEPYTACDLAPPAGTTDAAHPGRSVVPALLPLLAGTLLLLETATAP
HePTP inhibitor: inhibitors of human HePTP phosphatase, primary screen, biochemical, absorbance, leukemia target; actives 0.64% (n = 110,000); Tyrosine-protein phosphatase non-receptor type 7 (Homo sapiens), P35236; recombinant HePTP phosphatase activity, OD absorbance; inhibition, % at 20 µM; in the data active = inhibition above about 50%;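 also: plate controls were vehicle for no effect and reference inhibitor for full effect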
AP complement: alternative complement pathway inhibitors, primary screen, biochemical, ELISA, human serum, orthogonally pooled compounds | AID 1235, 2008 | inhibition, % at 5 µM | LPS-coated ELISA, C3 deposition; tested in compound mixtures | actives 0.08% (n = 62,000);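 active = inhibition above 30% in each of the two pooled mixtures holding the compound, so the lower value exceeds 30%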;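 also: 0% = serum in Mg-EGTA without compound and 100% = EDTA serum blank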
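Test system: human serum alternative complement pathway, C3 deposition on LPS-coated wells; also added: Plate-bound LPS; doses: 5 µM per compound in ten-compound mixtures; schedule: 1 h at 37 °C; detection: Anti-C3 ELISA, OD 450 nm; evaluation: percent inhibition of C3 deposition onto LPS; repeats: two pool placements per compound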
An asterisk follows results filed as active; ! = not active in a repeat. An excerpt weighted towards active compounds, which were near 2.3% of everything screened.

O=C1OC(c2ccccc2)=C/C1=C/c1ccc(-c2ccc([N+](=O)[O-])cc2Br)o1 was read as HePTP inhibitor 104*.
For CCC(=O)N1CCc2cc(S(=O)(=O)NC(Cc3ccccc3)C(=O)NC3CCCCC3C)ccc21 (centres undefined) the results were Ecoli WT expand -3 and PLAP activator 2.3*.
`O=C(Nc1nc(-c2cc(Cl)sc2Cl)cs1)c1cccs1` gave Ecoli tolC 100*, Ecoli WT expand -12, PLAP activator 0.9, HePTP inhibitor -2 and AP complement -8.
For COc1cccc(N(CC(=O)Nc2ccc(OC)cc2OC)S(=O)(=O)c2ccccc2)c1 the results were HePTP inhibitor 9.
Screening CCCC1=NN2C(=N)/C(=C/c3ccc(-c4ccc([N+](=O)[O-])cc4C)o3)C(=O)N=C2S1 returned HePTP inhibitor 82*.
`COC(=O)c1c(N)sc(C(=O)Nc2ccccc2OC)c1C` gave HePTP inhibitor 66*.
O=C(CSc1ncn[nH]1)Nc1nnc(-c2ccccc2)s1 was read as Ecoli tolC 15, Ecoli WT expand 0, PLAP activator 2.3*, HePTP inhibitor -7 and AP complement 5.
For COc1cccc(-n2cnc3cccc(N)c32)c1 the results were Ecoli tolC -6, Ecoli WT expand 0, PLAP activator 1.2, HePTP inhibitor 92*! and AP complement -1.
`Cc1ccc(C(=O)NNC(=O)c2ccc(SCC3CCCO3)c([N+](=O)[O-])c2)cc1` (centres undefined) gave Ecoli WT expand 7 and PLAP activator 1.3.
For Cc1ccc(SC/C(O)=C(\C#N)c2nc3ccccc3s2)cc1 the results were Ecoli tolC 83*, Ecoli WT expand -15, PLAP activator 1.1, HePTP inhibitor 8 and AP complement -9.
Screening O=C(Nc1ccccc1)c1ccc(N2CCN(c3ccccn3)CC2)c(S(=O)(=O)N2CCOCC2)c1 returned Ecoli WT expand -5 and PLAP activator 2.1*.
COc1cccc(C(c2c(C)[nH]n(-c3ccccc3)c2=O)c2c(C)[nH]n(-c3ccccc3)c2=O)c1O was read as HePTP inhibitor -14.
Screening O=C(NCC(=O)N(Cc1cccs1)C(C(=O)NC1CCCC1)c1ccncc1)c1ccco1 (centres undefined) returned Ecoli WT expand 3, PLAP activator 1.9, HePTP inhibitor 6 and AP complement 10.
For O=C1C2=C(Nc3ccccc3SC2c2ccc3c(c2)OCO3)c2ccccc21 (centres undefined) the results were HePTP inhibitor 5.
For N#C/C(=C/c1ccc([N+](=O)[O-])o1)C(=O)Nc1cccc(Br)c1 the results were HePTP inhibitor 87*.
For Cc1cc(C)c(N2C(=O)NC(=O)/C(=C/c3ccc([N+](=O)[O-])o3)C2=O)c(C)c1 the results were HePTP inhibitor 76*.
Screening COc1ccc(S(=O)(=O)n2cnc3cc(C)c(C)cc32)cc1 returned Ecoli tolC 47, Ecoli WT expand 12, PLAP activator 1.4, HePTP inhibitor 6 and AP complement 20.
For CCOc1ccc2nc(SCC(=O)Nc3cc(OC)ccc3OC)sc2c1 the results were HePTP inhibitor 6.
For CCOC(=O)c1[nH]c2ccc(F)cc2c1NC(=O)CN1CCc2cc(OC)c(OC)cc2C1 the results were Ecoli tolC 18, Ecoli WT expand -8, PLAP activator 1.5, HePTP inhibitor 0 and AP complement 35*.
`CCC(=O)Nc1sc2c(c1C(=O)Nc1ccc(OC)cc1)CCCC2` gave HePTP inhibitor 8.
`COc1ccc2nc(Nc3nc4ccccc4c(=O)[nH]3)nc(C)c2c1` gave HePTP inhibitor -19.
`COc1ccc(CCN2C(=O)CC(N3CCN(C/C=C\c4ccccc4)CC3)C2=O)cc1OC` (centres undefined) gave HePTP inhibitor -11.
